# Measured values: ChEMBL document CHEMBL1149110, “Identification of 2-[2-[2-(5-bromo-2- methoxyphenyl)-ethyl]-3-fluorophenyl]-4,5-dihydro-1H-imidazole (ML00253764), a small molecule melanocortin 4 receptor antagonist that effectively reduces tumor-induced weight loss in a mouse model” (J Med Chem, 2004)
# Legend:
# Melanocortin receptor 4 = Melanocortin receptor 4 (Mus musculus, UniProt P56450); assay: Competition binding affinity at mice melanocortin 4 receptor using [125I][NDP]-R-MSH as radioligand in a membrane filtration assay; format: cell membranes
# How it was run: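 Membrane filtration competition binding at MC4R with 125I-[NDP]-α-MSH as radioligand. Values are averages of at least three measurements, reported ± SD.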
# Mus musculus = organism: Mus musculus; assay: Functional antagonism measured by inhibition of cAMP production induced by [NDP]-R-MSH in a whole cell assay in mice
# How it was run: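 Whole-cell functional assay measuring inhibition of cAMP production stimulated by [NDP]-α-MSH. Values are averages of at least three measurements, reported ± SD.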
# Melanocortin receptor 4, sequence (P56450 whole entry): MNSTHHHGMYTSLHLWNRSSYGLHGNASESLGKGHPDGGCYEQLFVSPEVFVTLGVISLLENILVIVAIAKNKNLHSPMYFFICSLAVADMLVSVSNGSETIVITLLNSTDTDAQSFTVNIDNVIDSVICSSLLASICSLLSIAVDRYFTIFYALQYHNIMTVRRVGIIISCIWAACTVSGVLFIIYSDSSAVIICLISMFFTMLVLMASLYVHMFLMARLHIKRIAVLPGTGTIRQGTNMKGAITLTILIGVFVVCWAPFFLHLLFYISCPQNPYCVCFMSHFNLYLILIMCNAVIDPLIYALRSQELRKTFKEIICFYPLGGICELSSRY
SMILES,Ki (Melanocortin receptor 4),IC50 (Mus musculus)
Fc1cccc(Cl)c1CSc1ccccc1C1=NCCCN1,2700 nM,
COc1ccc(Br)cc1CCc1ccccc1C1=NCCCN1,220 nM,280 nM
COc1ccc(Br)cc1CCc1c(F)cccc1C1=NCCN1,160 nM,
Clc1cc(CSc2ccccc2C2=NCCCN2)c(Cl)s1,2200 nM,
COc1ccc(Br)cc1CCc1ccccc1C1=NCCN1,39 nM,450 nM
COc1ccc(Br)cc1CSc1ccccc1C1=NCCCN1,67 nM,270 nM
Fc1cccc(F)c1CSc1ccccc1C1=NCCCN1,15800 nM,
